System: not listed separately
Assay: Growth inhibition of human A549 cells by MTS assay
Type: functional, cell-based
Conditions: not given
Outline: (§1)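 Cancer lines grown in their own media with 10% FBS at 37 °C, 5% CO2; 1 × 10^4 cells/well treated 48 h at 0.01−100 μM (DMSO stocks, 0.1% DMSO control), quadruplicate wells. MTS reagent 1−4 h, absorbance 490 nm. IC50 by sigmoidal fitting; mean ± SD of three independent experiments.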

| Structure (SMILES) | IC50 |
| --- | --- |
| COc1cc2occ(-c3cc4c(c(OC)c3OC)OCO4)c(=O)c2cc1OC | > 10000 nM |
| COc1cccc(-c2coc3cc(OC)c(OC)cc3c2=O)c1 | > 10000 nM |
| COc1ccc(/C=C\c2cc(OC)c(OC)c(OC)c2)cc1OP(=O)([O-])[O-].[Na+].[Na+] [FOSBRETABULIN DISODIUM] | 23.4 nM |
| COc1cc2occ(-c3cc(OC)c4c(c3OC)OCO4)c(=O)c2cc1OC [GLAZIOVIANIN A] | 1100 nM |

System: Paracentrotus lividus
Assay: Antimitotic activity against sea urchin Paracentrotus lividus L embryo assessed as induction of tuberculate egg formation
Type: functional
Conditions: not given
Outline: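 Fertilized eggs were exposed 8−15 min post-fertilization to 2-fold decreasing concentrations, as a monolayer of up to 2000 embryos/mL in filtered seawater at room temperature. The 10 mM DMSO stock was diluted 10-fold in 96% EtOH. Cleavage alteration or arrest was scored by light microscopy at 2.5−5.5 h post-fertilization, and the effective threshold concentration was recorded from duplicate measurements.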

| Structure (SMILES) | EC |
| --- | --- |
| COc1cc2occ(-c3cc4c(c(OC)c3OC)OCO4)c(=O)c2cc1OC | 5 µM |
| COc1ccc(-c2coc3cc(OC)c(O)cc3c2=O)cc1 | 4 µM |

System: Paracentrotus lividus
Assay: Antimitotic activity in sea urchin Paracentrotus lividus L embryo assessed as induction of cleavage alteration
Type: functional
Conditions: not given
Outline: (§2)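 Gametes collected by intracoelomic 0.5 M KCl injection; fertilized eggs (8−15 min postfertilization) exposed in seawater to 2-fold decreasing concentrations, up to 2000 embryos/mL, room temperature. Stocks 10 mM in DMSO diluted 10-fold in 96% EtOH. Cleavage alteration/arrest scored at 2.5−5.5 h; effective threshold concentration reported, duplicate measurements.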

| Structure (SMILES) | EC |
| --- | --- |
| COc1ccc(-c2coc3c(OC)c(OC)c(OC)cc3c2=O)cc1OC | 4 µM |
| COc1cc2occ(-c3cc4c(c(OC)c3OC)OCO4)c(=O)c2cc1OC | 0.5 µM |
| COc1cccc(-c2coc3cc(OC)c(OC)cc3c2=O)c1 | 2 µM |
| COc1ccc(-c2coc3cc(OC)c(O)cc3c2=O)cc1 | 1 µM |
| COc1ccc(-c2coc3cc(OC)c(OC)c(OC)c3c2=O)cc1 | >4 µM |
| COc1ccc(/C=C\c2cc(OC)c(OC)c(OC)c2)cc1OP(=O)([O-])[O-].[Na+].[Na+] [FOSBRETABULIN DISODIUM] | 0.005 µM |
| COc1cc2occ(-c3cc(OC)c4c(c3OC)OCO4)c(=O)c2cc1OC [GLAZIOVIANIN A] | 0.05 µM |

System: not listed separately
Assay: Growth inhibition of human MDA-MB-231 cells measured after 48 hrs by MTS assay
Type: functional, cell-based
Conditions: MDA-MB-231, 48 h
Outline: as §1

| Structure (SMILES) | IC50 |
| --- | --- |
| COc1cc2occ(-c3cc4c(c(OC)c3OC)OCO4)c(=O)c2cc1OC | 7100 nM |
| COc1cccc(-c2coc3cc(OC)c(OC)cc3c2=O)c1 | > 10000 nM |
| COc1ccc(/C=C\c2cc(OC)c(OC)c(OC)c2)cc1OP(=O)([O-])[O-].[Na+].[Na+] [FOSBRETABULIN DISODIUM] | 2.8 nM |
| COc1cc2occ(-c3cc(OC)c4c(c3OC)OCO4)c(=O)c2cc1OC [GLAZIOVIANIN A] | 2200 nM |

System: Paracentrotus lividus
Assay: Antimitotic activity against sea urchin Paracentrotus lividus L embryo assessed as induction of cleavage arrest
Type: functional
Conditions: not given
Outline: as §2

| Structure (SMILES) | EC |
| --- | --- |
| COc1ccc(-c2coc3c(OC)c(OC)c(OC)cc3c2=O)cc1OC | >4 µM |
| COc1cccc(-c2coc3cc(OC)c(OC)cc3c2=O)c1 | >4 µM |
| COc1ccc(-c2coc3cc(OC)c(OC)c(OC)c3c2=O)cc1 | >4 µM |
| COc1ccc(/C=C\c2cc(OC)c(OC)c(OC)c2)cc1OP(=O)([O-])[O-].[Na+].[Na+] [FOSBRETABULIN DISODIUM] | 0.01 µM |
| COc1cc2occ(-c3cc(OC)c4c(c3OC)OCO4)c(=O)c2cc1OC [GLAZIOVIANIN A] | 0.5 µM |

System: not listed separately
Assay: Growth inhibition of human PBMC cells measured after 48 hrs by MTS assay
Type: cell-based
Conditions: not given
Outline: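 PBMCs from healthy volunteers by Ficoll-Paque density separation, washed in RPMI 1640, cultured in RPMI 1640 with 10% heat-inactivated FBS at 37 °C, 5% CO2. Seeded 1 × 10^4 cells/well, treated 48 h at 0.01−100 μM, 0.1% DMSO control, quadruplicate wells; MTS read at 490 nm; IC50 by sigmoidal fitting, three experiments.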

| Structure (SMILES) | IC50 |
| --- | --- |
| COc1cc2occ(-c3cc4c(c(OC)c3OC)OCO4)c(=O)c2cc1OC | > 10000 nM |
| COc1cccc(-c2coc3cc(OC)c(OC)cc3c2=O)c1 | > 10000 nM |
| COc1ccc(/C=C\c2cc(OC)c(OC)c(OC)c2)cc1OP(=O)([O-])[O-].[Na+].[Na+] [FOSBRETABULIN DISODIUM] | 170 nM |
| COc1cc2occ(-c3cc(OC)c4c(c3OC)OCO4)c(=O)c2cc1OC [GLAZIOVIANIN A] | > 10000 nM |

System: not listed separately
Assay: Growth inhibition of human DU145 cells measured after 48 hrs by MTS assay
Type: functional, cell-based
Conditions: DU-145, 48 h
Outline: as §1

| Structure (SMILES) | IC50 |
| --- | --- |
| COc1cc2occ(-c3cc4c(c(OC)c3OC)OCO4)c(=O)c2cc1OC | 6400 nM |
| COc1cccc(-c2coc3cc(OC)c(OC)cc3c2=O)c1 | > 10000 nM |
| COc1ccc(/C=C\c2cc(OC)c(OC)c(OC)c2)cc1OP(=O)([O-])[O-].[Na+].[Na+] [FOSBRETABULIN DISODIUM] | 1.4 nM |
| COc1cc2occ(-c3cc(OC)c4c(c3OC)OCO4)c(=O)c2cc1OC [GLAZIOVIANIN A] | 870 nM |

System: Paracentrotus lividus
Assay: Antimitotic activity against sea urchin Paracentrotus lividus L embryo assessed as induction of embryo spinning
Type: functional
Conditions: not given
Outline: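 Hatched free-swimming blastulae (8−9 h postfertilization) exposed to 2-fold decreasing concentrations in seawater, room temperature; DMSO stock diluted 10-fold in 96% EtOH. Observed to four-arm pluteus (34−36 h); spinning on well bottom without forward movement scored as microtubule destabilization; effective threshold concentration, duplicate measurements.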

| Structure (SMILES) | EC |
| --- | --- |
| COc1ccc(-c2coc3c(OC)c(OC)c(OC)cc3c2=O)cc1OC | >4 µM |
| COc1cc2occ(-c3cc4c(c(OC)c3OC)OCO4)c(=O)c2cc1OC | >5 µM |
| COc1cccc(-c2coc3cc(OC)c(OC)cc3c2=O)c1 | >5 µM |
| COc1ccc(-c2coc3cc(OC)c(O)cc3c2=O)cc1 | >5 µM |
| COc1ccc(-c2coc3cc(OC)c(OC)c(OC)c3c2=O)cc1 | >4 µM |
| COc1ccc(/C=C\c2cc(OC)c(OC)c(OC)c2)cc1OP(=O)([O-])[O-].[Na+].[Na+] [FOSBRETABULIN DISODIUM] | 0.05 µM |
| COc1cc2occ(-c3cc(OC)c4c(c3OC)OCO4)c(=O)c2cc1OC [GLAZIOVIANIN A] | 4 µM |

System: not listed separately
Assay: Growth inhibition of human PC3 cells measured after 48 hrs by MTS assay
Type: functional, cell-based
Conditions: PC-3, 48 h
Outline: as §1

| Structure (SMILES) | IC50 |
| --- | --- |
| COc1cc2occ(-c3cc4c(c(OC)c3OC)OCO4)c(=O)c2cc1OC | 7300 nM |
| COc1cccc(-c2coc3cc(OC)c(OC)cc3c2=O)c1 | > 10000 nM |
| COc1ccc(/C=C\c2cc(OC)c(OC)c(OC)c2)cc1OP(=O)([O-])[O-].[Na+].[Na+] [FOSBRETABULIN DISODIUM] | 6.2 nM |
| COc1cc2occ(-c3cc(OC)c4c(c3OC)OCO4)c(=O)c2cc1OC [GLAZIOVIANIN A] | 830 nM |

System: not listed separately
Assay: Growth inhibition of human SKOV3 cells measured after 48 hrs by MTS assay
Type: functional, cell-based
Conditions: SK-OV-3, 48 h
Outline: as §1

| Structure (SMILES) | IC50 |
| --- | --- |
| COc1cc2occ(-c3cc4c(c(OC)c3OC)OCO4)c(=O)c2cc1OC | > 10000 nM |
| COc1cccc(-c2coc3cc(OC)c(OC)cc3c2=O)c1 | > 10000 nM |
| COc1ccc(/C=C\c2cc(OC)c(OC)c(OC)c2)cc1OP(=O)([O-])[O-].[Na+].[Na+] [FOSBRETABULIN DISODIUM] | 7.7 nM |
| COc1cc2occ(-c3cc(OC)c4c(c3OC)OCO4)c(=O)c2cc1OC [GLAZIOVIANIN A] | 430 nM |

System: not listed separately
Assay: Growth inhibition of human HCT116 cells measured after 48 hrs by MTS assay
Type: functional, cell-based
Conditions: HCT-116, 48 h
Outline: as §1

| Structure (SMILES) | IC50 |
| --- | --- |
| COc1cc2occ(-c3cc4c(c(OC)c3OC)OCO4)c(=O)c2cc1OC | 3400 nM |
| COc1cccc(-c2coc3cc(OC)c(OC)cc3c2=O)c1 | > 10000 nM |
| COc1ccc(/C=C\c2cc(OC)c(OC)c(OC)c2)cc1OP(=O)([O-])[O-].[Na+].[Na+] [FOSBRETABULIN DISODIUM] | 1.6 nM |
| COc1cc2occ(-c3cc(OC)c4c(c3OC)OCO4)c(=O)c2cc1OC [GLAZIOVIANIN A] | 690 nM |

System: not listed separately
Assay: Growth inhibition of human A375 cells measured after 48 hrs by MTS assay
Type: functional, cell-based
Conditions: A-375, 48 h
Outline: as §1

| Structure (SMILES) | IC50 |
| --- | --- |
| COc1cc2occ(-c3cc4c(c(OC)c3OC)OCO4)c(=O)c2cc1OC | 1700 nM |
| COc1cccc(-c2coc3cc(OC)c(OC)cc3c2=O)c1 | > 10000 nM |
| COc1ccc(/C=C\c2cc(OC)c(OC)c(OC)c2)cc1OP(=O)([O-])[O-].[Na+].[Na+] [FOSBRETABULIN DISODIUM] | 1.6 nM |
| COc1cc2occ(-c3cc(OC)c4c(c3OC)OCO4)c(=O)c2cc1OC [GLAZIOVIANIN A] | 270 nM |

From ChEMBL document CHEMBL3853277, “Efficient Synthesis of Glaziovianin A Isoflavone Series from Dill and Parsley Extracts and Their in Vitro/in Vivo Antimitotic Activity” (J Nat Prod, 2016)
